Measurements: ChEMBL document CHEMBL1821561 (Bioorg Med Chem, 2011)
Structures can show the parent of a compound that is named as a salt.

Legend:
[1] = Displacement of [3H]SCH23390 from dopamine D1-like receptor in pig striatal tissue homogenates after 30 mins by scintillation counting; assay type: tissue-based, Sus scrofa, Striatum
[2] = Displacement of [3H]-N-methylspiperone from dopamine D2-like receptor in pig striatal tissue homogenates after 30 mins by scintillation counting; assay type: tissue-based, Sus scrofa, Striatum
Outline: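 Porcine striatal membranes with 0.2 nM [3H]-N-methylspiperone plus 50 nM ketanserin to block 5-HT2A sites. Buffer 50 mM HEPES, 4 mM MgCl2, pH 7.4. Nonspecific binding defined with (+)-butaclamol. Incubated 37 °C for 30 min, then filtered and washed with ice-cold Tris/NaCl.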

D(1A) dopamine receptor [3] = target: T1, D(1A) dopamine receptor (Homo sapiens, UniProt P21728); test: Intrinsic activity at human dopamine D1 receptor expressed in HEK293 cells assessed as cAMP accumulation after 15 mins relative to dopamine; assay type: functional, cell-based
T1 sequence (P21728 whole entry): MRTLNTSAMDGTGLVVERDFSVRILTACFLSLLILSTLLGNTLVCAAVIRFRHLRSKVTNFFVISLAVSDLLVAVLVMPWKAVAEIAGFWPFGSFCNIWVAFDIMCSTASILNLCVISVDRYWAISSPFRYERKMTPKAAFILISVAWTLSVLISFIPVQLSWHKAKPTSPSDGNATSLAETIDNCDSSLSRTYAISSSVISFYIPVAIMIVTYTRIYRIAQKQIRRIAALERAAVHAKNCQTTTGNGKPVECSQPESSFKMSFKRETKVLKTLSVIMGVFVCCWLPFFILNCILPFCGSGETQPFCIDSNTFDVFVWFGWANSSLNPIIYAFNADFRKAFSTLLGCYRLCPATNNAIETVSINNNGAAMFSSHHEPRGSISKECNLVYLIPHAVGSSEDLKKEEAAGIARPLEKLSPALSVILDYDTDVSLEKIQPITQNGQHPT
Outline: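 HEK293 cells stably expressing hD1 (about 1800 fmol/mg) grown to 90–95% confluency. Medium replaced with 500 µM IBMX in EBSS, then drug added in duplicate for 15 min at 37 °C. Stopped with 3% trichloroacetic acid. cAMP measured by [3H]cAMP competition with bovine adrenal binding protein against a standard curve. Maximal response expressed as percent of 10 µM dopamine.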

D(1A) dopamine receptor [4] = target: T1, D(1A) dopamine receptor; test: Agonist activity at human dopamine D1 receptor expressed in HEK293 cells assessed as cAMP accumulation after 15 mins; assay type: functional, cell-based
Sus scrofa = species on record: Sus scrofa; test: Ratio of SKF38393 Ki to compound Ki for dopamine D1-like receptor in pig striatal tissue homogenates; assay type: tissue-based; conditions: Striatum

| Compound | Ki [1] | Ki [2] | Intrinsic activity (D(1A) dopamine receptor [3]) | EC50 (D(1A) dopamine receptor [4]) | Ratio Ki (Sus scrofa) |
| --- | --- | --- | --- | --- | --- |
| CN1CCc2cc(Cl)c(O)cc2[C@H]2c3ccccc3CC[C@@H]21 [ECOPIPAM HYDROCHLORIDE] | 0.0013 µM | 2.01 µM |  |  |  |
| Oc1cc2c(cc1O)[C@@H](c1ccccc1)CNCC2 | 0.151 µM | 2.36 µM | 93% |  |  |
| Oc1cc2c(cc1O)[C@H]1c3ccccc3OC[C@@H]1NCC2 (racemic) | 0.186 µM | 44.8 µM | 60% | 0.57 µM |  |
| CN1CCc2cc(Cl)c(O)cc2[C@@H](c2ccccc2)C1 | 0.00064 µM |  |  |  |  |
| Oc1cc2c(cc1O)[C@H]1c3ccccc3SC[C@@H]1NCC2 (racemic) | 0.092 µM | 28 µM | 21% | 0.584 µM | 1.6 |
| Oc1cc2c(cc1O)[C@H]1c3ccccc3CC[C@@H]1NCC2 (racemic) | 0.257 µM | 8.48 µM | 28% | 0.438 µM |  |
| Oc1cc2c(cc1O)[C@@H]1c3ccccc3CC[C@@H]1NCC2 (racemic) | 22 µM | 88 µM |  |  |  |
| Oc1cc2c(cc1O)[C@H]1c3ccccc3CN[C@@H]1CC2 (racemic) [DIHYDREXIDINE] |  | 0.32 µM | 103% |  |  |
